From ChEMBL document CHEMBL4138101, “Rhodium-catalyzed C-H bond activation for the synthesis of quinonoid compounds: Significant Anti-Trypanosoma cruzi activities and electrochemical studies of functionalized quinones” (Eur J Med Chem, 2017) come the findings set out here.

The term IC50 denotes the concentration at which inhibition is half-maximal.

For series [1], the system named is Trypanosoma cruzi. The experiment in a line: Antitrypanosomal activity against bloodstream forms of Trypanosoma cruzi Y isolated from parasite infected Albino Swiss mouse assessed as induction of parasite lysis incubated for 24 hrs by Neubauer chamber based cell counting method. The class given is functional, organism-based. The essentials: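 Bloodstream trypomastigotes were taken from infected mice at peak parasitemia by differential centrifugation and resuspended at 10x10^6 cells/mL in DMES medium. They were mixed 1:1 with compound at twice the final concentration, with DMSO final ≤0.1%, and incubated at 37°C for 24 h. Benznidazole was the control. Counts were made in a Neubauer chamber, giving IC50/24 h as the concentration causing 50% parasite lysis.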

Series [2] can be described thus: Selectivity index, ratio of LC50 for cytotoxicity against Swiss albino mouse peritoneal macrophages to IC50 for Antitrypanosomal activity against bloodstream forms of Trypanosoma cruzi Y isolated from parasite infected Albino Swiss mouse. The class given is toxicity. Conditions: read-out: Ratio LC50/IC50.
A short description of series [3]: Cytotoxicity against Swiss albino mouse peritoneal macrophages after 24 hrs by PrestoBlue dye based assay. As to conditions: read-out: LC50. The class given is cell-based, Peritoneal macrophage.
The test system of series [4] is Trypanosoma cruzi. The experiment in a line: Potency index, ratio of juglone IC50 to compound IC50 for antitrypanosomal activity against bloodstream forms of Trypanosoma cruzi Y isolated from parasite infected Albino Swiss mouse. The class given is functional.

As to `COc1cccc2c1C(=O)C=CC2=O`, the IC50 in the series on Trypanosoma cruzi [1] was found to be 1.02 µM.

Take `CC(=O)Oc1cccc2c1C(=O)C=CC2=O`: the IC50 with Trypanosoma cruzi [1] is 0.16 µM.

Take `CC(C)(C)C1=CC(=O)C(Br)=CC1=O`: the selectivity ratio in series [2] stood at 3. For the same molecule, the CC50 at 24 h in series [3] turned out to be 42.3 µM. Moreover, the IC50 in the series with Trypanosoma cruzi [1] came to 14.1 µM.

Take `COC1=C(I)C(=O)C(I)=C(OC)C1=O`: in series [3], the CC50 at 24 h came out at 27.7 µM. Also, the 50% inhibitory concentration (IC50) in the series with Trypanosoma cruzi [1] is 1.94 µM.

Consider `O=C1C=CC(=O)C([Se]c2ccccc2)=C1`, for which the selectivity ratio in series [2] stood at 0.86. In series [3], the CC50 at 24 h was 13.8 µM. For the same molecule, the IC50 with Trypanosoma cruzi [1] turned out to be 16 µM.

As for `Nc1c(I)ccc2c1C(=O)C=CC2=O`, the selectivity ratio in series [2] turned out to be 23.4. In series [3], the CC50 at 24 h amounted to 13.1 µM. The concentration for half-maximal inhibition (IC50) in the series with Trypanosoma cruzi [1] stood at 0.56 µM.

Take `COc1ccc2c(c1I)C(=O)C=CC2=O`: the selectivity ratio in series [2] was determined as 12.1. Moreover, the CC50 at 24 h in series [3] turned out to be 14.2 µM. Also, the IC50 with Trypanosoma cruzi [1] is 1.17 µM.

For `O=C1C=C(I)C(=O)c2ccccc21`, in series [2], the selectivity ratio was determined as 8.2. Also, in series [3], the CC50 at 24 h came out at 14.7 µM. Besides, in the series with Trypanosoma cruzi [1], the IC50 was 1.79 µM.

Consider `CC1=CC(=O)c2c(ccc(I)c2O)C1=O`, for which, in series [2], the selectivity ratio worked out at 15.8. The CC50 at 24 h in series [3] was 15.7 µM. Further, the IC50 in the series with Trypanosoma cruzi [1] came out at 0.99 µM.

For `O=C1C=CC(=O)c2c(O)c(I)cc(I)c21`, the selectivity ratio in series [2] is more than 5.1. Moreover, the CC50 at 24 h in series [3] was more than 100 µM. In addition, in the series with Trypanosoma cruzi [1], the IC50 is 24.8 µM.

Consider `O=C1C=CC(=O)c2c(C#Cc3ccccc3)cccc21`, for which the selectivity ratio in series [2] came to 5.7. The CC50 at 24 h in series [3] was 12.5 µM. Moreover, the half-maximal inhibitory concentration (IC50) with Trypanosoma cruzi [1] was found to be 2.2 µM.

As for `O=C1C=C(Br)C(=O)C(Cl)=C1Cl`, the selectivity ratio in series [2] was more than 6.5. For the same molecule, in series [3], the CC50 at 24 h is more than 100 µM. In addition, in the series with Trypanosoma cruzi [1], the 50% inhibitory concentration (IC50) is 15.4 µM.

In the case of `Cc1cc(I)c2c(c1)C(=O)C=CC2=O`, the selectivity ratio in series [2] came out at 24.7. Further, the CC50 at 24 h in series [3] worked out at 12.1 µM. In addition, the IC50 in the series with Trypanosoma cruzi [1] stood at 0.49 µM.

As to `O=C1C=CC(=O)c2c(I)ccc(I)c21`, in series [3], the CC50 at 24 h is 12.9 µM. In the series with Trypanosoma cruzi [1], the IC50 was 0.22 µM.

Turning to `CCOC(=O)/C=C/c1cccc2c1C(=O)C=CC2=O`, the selectivity ratio in series [2] was found to be 2.1. In series [3], the CC50 at 24 h is 12.7 µM. In the series with Trypanosoma cruzi [1], the 50% inhibitory concentration (IC50) came out at 6.03 µM.

Take `O=C1C(Cl)=C(Cl)C(=O)c2c(I)cccc21`: the selectivity ratio in series [2] stood at 3.8. In series [3], the CC50 at 24 h is 27.8 µM. In addition, the half-inhibitory concentration (IC50) in the series with Trypanosoma cruzi [1] stood at 7.26 µM.

Consider `CC(C)(C)C1=CC(=O)C(I)=CC1=O`, for which the selectivity ratio in series [2] was found to be 2.8. The CC50 at 24 h in series [3] was 35.9 µM. In the series on Trypanosoma cruzi [1], the IC50 is 12.8 µM.

Regarding `CC(=O)Oc1cccc2c1C(=O)C(Br)=CC2=O`, the IC50 in the series with Trypanosoma cruzi [1] stood at 0.85 µM.

For `COC1=C(I)C(=O)C=CC1=O`, the selectivity ratio in series [2] came to 1.4. Besides, the CC50 at 24 h in series [3] was determined as 32.6 µM. In addition, the 50% inhibitory concentration (IC50) in the series on Trypanosoma cruzi [1] turned out to be 23.9 µM.

As for `COc1cc2c(c(I)c1OC)C(=O)C=CC2=O`, the selectivity ratio in series [2] turned out to be 7.5. Besides, the CC50 at 24 h in series [3] is 12.2 µM. For the same molecule, in the series on Trypanosoma cruzi [1], the IC50 amounted to 1.62 µM.

On to `COC(=O)c1ccc(I)c2c1C(=O)C=CC2=O`, for which the selectivity ratio in series [2] is 8.7. Also, the CC50 at 24 h in series [3] came out at 13.9 µM. For the same molecule, the IC50 in the series on Trypanosoma cruzi [1] amounted to 1.61 µM.

`COc1c(I)ccc2c1C(=O)C=C(C)C2=O`: the selectivity ratio in series [2] is 6.1. In series [3], the CC50 at 24 h was 24.7 µM. Moreover, the half-maximal inhibitory concentration (IC50) in the series with Trypanosoma cruzi [1] came out at 4.06 µM.

Take `O=C1C(Br)=CC(=O)c2c(I)cccc21`: in series [2], the selectivity ratio is 8.8. Besides, the Ratio in the series on Trypanosoma cruzi [4] was found to be 4.7. For the same molecule, in series [3], the CC50 at 24 h is 12.2 µM. In the series with Trypanosoma cruzi [1], the half-inhibitory concentration (IC50) turned out to be 1.38 µM.

Take `COc1c(I)ccc2c1C(=O)C=CC2=O`: in series [2], the selectivity ratio came to 9.8. The CC50 at 24 h in series [3] is 13.3 µM. The half-inhibitory concentration (IC50) in the series with Trypanosoma cruzi [1] is 1.35 µM.

Consider `O=C1C=CC(=O)c2c1ccc(I)c2O`, for which the selectivity ratio in series [2] is more than 4.6. Moreover, the CC50 at 24 h in series [3] is more than 100 µM. Also, the IC50 with Trypanosoma cruzi [1] was 42 µM.

For the molecule `CC1=C(C)C(=O)C(I)=CC1=O`, the selectivity ratio in series [2] turned out to be 1.5. Further, in series [3], the CC50 at 24 h was 15.4 µM. The concentration for half-maximal inhibition (IC50) in the series on Trypanosoma cruzi [1] is 10.1 µM.

Turning to `O=C1C=CC(=O)C(Br)=C1`, the selectivity ratio in series [2] came to 1.6. Besides, the CC50 at 24 h in series [3] was determined as 34.4 µM. In the series on Trypanosoma cruzi [1], the IC50 was 21.5 µM.

As to `O=C1C=C(I)C(=O)C(Cl)=C1Cl`, the selectivity ratio in series [2] was more than 4.7. In series [3], the CC50 at 24 h was more than 100 µM. For the same molecule, the IC50 with Trypanosoma cruzi [1] was found to be 27 µM.

`O=C1C=C([Se]c2ccccc2)C(=O)c2ccccc21`: the selectivity ratio in series [2] is 11.2. In addition, the CC50 at 24 h in series [3] turned out to be 12.7 µM. Moreover, the IC50 in the series on Trypanosoma cruzi [1] is 1.13 µM.

Turning to `O=C1C=CC(=O)c2c(/C=C/c3ccccc3)cccc21`, the selectivity ratio in series [2] came to 62.5. Moreover, the CC50 at 24 h in series [3] worked out at 11.9 µM. Besides, the IC50 in the series with Trypanosoma cruzi [1] was found to be 0.19 µM.

In the case of `O=C1C=CC(=O)c2c(I)cccc21`, the selectivity ratio in series [2] was 19.5. In addition, in series [3], the CC50 at 24 h turned out to be 11.5 µM. Also, the IC50 in the series with Trypanosoma cruzi [1] came out at 0.59 µM.

Turning to `O=C1C=C([Se]c2ccccc2)C(=O)C=C1[Se]c1ccccc1`, in series [2], the selectivity ratio was more than 1.2. In addition, in series [3], the CC50 at 24 h is more than 100 µM. For the same molecule, the concentration for half-maximal inhibition (IC50) in the series on Trypanosoma cruzi [1] was determined as 83.4 µM.

On to `O=C1C(Br)=C(Br)C(=O)c2c(I)cccc21`, for which the selectivity ratio in series [2] stood at 5.3. Further, in series [3], the CC50 at 24 h amounted to 11.8 µM. Moreover, the half-inhibitory concentration (IC50) in the series on Trypanosoma cruzi [1] turned out to be 2.25 µM.

As to `O=C1C=CC(=O)C(I)=C1`, in series [3], the CC50 at 24 h came to 86 µM. Further, the half-inhibitory concentration (IC50) with Trypanosoma cruzi [1] came to 60.6 µM.

Regarding `O=C1C=CC(=O)c2c1cccc2-c1ccccc1`, the selectivity ratio in series [2] amounted to 10.2. Also, the Ratio in the series on Trypanosoma cruzi [4] was 5.2. Besides, the CC50 at 24 h in series [3] was determined as 12.7 µM. Besides, in the series with Trypanosoma cruzi [1], the half-maximal inhibitory concentration (IC50) is 1.24 µM.

For `COc1ccc(I)c2c1C(=O)C=CC2=O`, in series [2], the selectivity ratio was 3.8. For the same molecule, the CC50 at 24 h in series [3] is 13.6 µM. The IC50 with Trypanosoma cruzi [1] amounted to 3.54 µM.

Take `O=C1C=C(Br)C(=O)c2ccccc21` [2-Bromo-1,4-naphthoquinone]: the IC50 in the series with Trypanosoma cruzi [1] came to 1.37 µM.

`O=C(Cn1ccnc1[N+](=O)[O-])NCc1ccccc1` [BENZNIDAZOLE]: the selectivity ratio in series [2] is more than 413. In addition, the CC50 at 24 h in series [3] was more than 4000 µM. The IC50 in the series with Trypanosoma cruzi [1] stood at 9.68 µM.

Consider `O=C1C=CC(=O)c2c(O)cccc21` [JUGLONE], for which the IC50 with Trypanosoma cruzi [1] was determined as 6.51 µM.

Regarding `CC1=CC(=O)c2c(O)cccc2C1=O` [PLUMBAGIN], the IC50 in the series on Trypanosoma cruzi [1] is 1.38 µM.
